Converted amounts (≈) assume the structure as drawn.
Tests used:
[1] = test system: Respiratory syncytial virus; experiment: Antiviral activity against RSV long infected in human Hep2 cells assessed as virus-induced cytopathic effect after 3 days; type: functional, organism-based; details: HEp-2, 72 h
[2] = Cytotoxicity against RSV long infected human Hep2 cells after 3 days; type: cell-based; details: HEp-2, 72 h
[3] = Selectivity index, ratio of EC50 for RSV long by cytopathic effect over IC50 for human Hep2 cells; type: functional, HEp-2
[4] = Cytotoxicity against HSV2 infected human Hep2 cells after 3 days; type: cell-based; details: HEp-2, 72 h
[5] = Selectivity index, […] for human Hep2 cells administered 3 hrs after infection; type: functional, HEp-2
Procedure, shortened: (§1)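 RSV (Long, CPE) in Hep-2 cells, seeded the day before at 10 000 cells/well in high-glucose DMEM with 2% or 10% heat-inactivated FBS. Virus (3000 PFU) or medium alone was adsorbed for 3 h at 37 °C, then 3-fold dilutions were added (eight concentrations, 830-0.38 or […] final). Incubation was 3 days at 37 °C, then neutral red stain. EC50 and IC50 were in µg/mL; SI = IC50/EC50.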

[6] = test system: Respiratory syncytial virus; experiment: Antiviral activity against RSV infected in human Hep2 cells assessed as virus-induced cytopathic effect administered 3 hrs postinfection; type: functional, organism-based; details: HEp-2, 3 h; procedure, shortened: as §1
[7] = Cytotoxicity against human Hep2 cells administered 3 hrs postinfection; type: cell-based; details: HEp-2, 3 h; procedure, shortened: as §1
[8] = test system: Respiratory syncytial virus; experiment: Antiviral activity against RSV A-2 infected in human Hep2 cells after 3 days by plaque neutralization assay; type: functional, organism-based; details: HEp-2, 72 h
[9] = Cytotoxicity against mCMV RM-461 infected human Hep2 cells after 3 days; type: cell-based; details: HEp-2, 72 h
[10] = Cytotoxicity against HSV1 infected human Hep2 cells after 3 days; type: cell-based; details: HEp-2, 72 h
[11] = Selectivity index, ratio of EC50 for HSV1 by cytopathic effect over IC50 for human Hep2 cells; type: functional, HEp-2
Human alphaherpesvirus 2 = experiment: Antiviral activity against HSV2 infected in human Hep2 cells assessed as virus-induced cytopathic effect after 3 days; type: functional, organism-based; details: Human alphaherpesvirus 2, HEp-2, 72 h
[12] = Selectivity index, ratio of EC50 for HSV2 by cytopathic effect over IC50 for human Hep2 cells; type: functional, HEp-2
Human alphaherpesvirus 1 = experiment: Antiviral activity against HSV1 infected in human Hep2 cells assessed as virus-induced cytopathic effect after 3 days; type: functional, organism-based; details: Human alphaherpesvirus 1, HEp-2, 72 h
Murine cytomegalovirus = experiment: Antiviral activity against mCMV RM461 infected in human Hep2 cells assessed as virus-induced cytopathic effect after 3 days; details: HEp-2, 72 h
[13] = Cytotoxicity against VZV 3CV-1 infected human Hep2 cells after 3 days; type: cell-based; details: HEp-2, 72 h
[14] = Selectivity index, ratio of EC50 for mCMV RM461 by cytopathic effect over IC50 for human Hep2 cells; type: functional, HEp-2
Human alphaherpesvirus 3 = experiment: Antiviral activity against VZV 3CV-1 infected in human Hep2 cells after 3 days by plaque neutralization assay; type: functional, organism-based; details: Human alphaherpesvirus 3, HEp-2, 72 h
[15] = Selectivity index, […] for human Hep2 cells; type: functional, HEp-2
[16] = Cytotoxicity against RSV A-2 infected human Hep2 cells after 3 days; type: cell-based; details: HEp-2, 72 h

SMILES | EC50 [1] | IC50 ([2]; read-out: IC50) | Ratio IC50/EC50 [3] | IC50 [4] | Ratio IC50/EC50 [5] | EC50 [6] | IC50 [7] | further results
CC(=O)O[C@@H]1[C@@H](OC(C)=O)[C@H](C)O[C@@H](O[C@@H]2[C@@H](OC(C)=O)[C@H](OCCc3ccc(O)c(O)c3)O[C@H](COC(=O)/C=C/c3ccc(O)c(O)c3)[C@H]2OC(C)=O)[C@@H]1OC(C)=O | 1.93 µg/mL (≈ 2.31 µM) | 15.9 µg/mL (≈ 19 µM) | 8.2 |  |  |  |  | 
CC(=O)OC[C@H]1O[C@@H](OCCc2ccc(O)c(O)c2)[C@H](OC(C)=O)[C@@H](O[C@@H]2O[C@@H](C)[C@H](OC(C)=O)[C@@H](OC(C)=O)[C@H]2OC(C)=O)[C@@H]1OC(=O)/C=C/c1ccc(O)c(O)c1 | 5.87 µg/mL (≈ 7.03 µM) | 26.2 µg/mL (≈ 31.4 µM) | 4.4 |  |  |  |  | 
C[C@@H]1O[C@@H](O[C@@H]2[C@@H](O)[C@H](OCCc3ccc(O)c(O)c3)O[C@H](CO)[C@H]2OC(=O)/C=C/c2ccc(O)c(O)c2)[C@H](O)[C@H](O)[C@H]1O [ACETOSIDE] | 0.8 µg/mL (≈ 1.28 µM) |  | 85 | 71 µg/mL (≈ 114 µM) | 415 | 0.26 µg/mL (≈ 0.416 µM) | 108 µg/mL (≈ 173 µM) | IC50 [2]: 76.9 µg/mL (≈ 123 µM); EC50 [8]: 9.7 µg/mL (≈ 15.5 µM); IC50 [9]: 44 µg/mL (≈ 70.4 µM)
Nc1nc2c(ncn2COCCO)c(=O)[nH]1 [ACYCLOVIR] |  |  |  | > 10 µg/mL |  |  |  | IC50 [10]: > 67 µg/mL; Ratio IC50/EC50 [11]: >250; EC50 (Human alphaherpesvirus 2): 2.3 µg/mL (≈ 10.2 µM); Ratio IC50/EC50 [12]: >4.3; EC50 (Human alphaherpesvirus 1): 0.26 µg/mL (≈ 1.15 µM)
Nc1nc2c(ncn2COC(CO)CO)c(=O)[nH]1 [GANCICLOVIR] |  |  |  |  |  |  |  | EC50 (Murine cytomegalovirus): 5 µg/mL (≈ 19.6 µM); IC50 [13]: 840 µg/mL (≈ 3290 µM); IC50 [9]: > 100 µg/mL; Ratio IC50/EC50 [14]: >20; EC50 (Human alphaherpesvirus 3): 26.7 µg/mL (≈ 105 µM)
C[C@@H]1O[C@@H](O[C@@H]2[C@@H](O)[C@H](OCCc3ccc(O)c(O)c3)O[C@H](COC(=O)/C=C/c3ccc(O)c(O)c3)[C@H]2O)[C@H](O)[C@H](O)[C@H]1O [ISOACTEOSIDE] | 0.62 µg/mL (≈ 0.993 µM) | 51.4 µg/mL (≈ 82.3 µM) | 84 | 27 µg/mL (≈ 43.2 µM) | 735 | 0.17 µg/mL (≈ 0.272 µM) | 125 µg/mL (≈ 200 µM) | IC50 [10]: 30 µg/mL (≈ 48 µM); EC50 [8]: 1.1 µg/mL (≈ 1.76 µM); IC50 [13]: 75 µg/mL (≈ 120 µM); IC50 [9]: 89 µg/mL (≈ 142 µM)
CC(=O)Oc1ccc(/C=C/C(=O)OC[C@H]2O[C@@H](OCCc3ccc(OC(C)=O)c(OC(C)=O)c3)[C@H](OC(C)=O)[C@@H](O[C@@H]3O[C@@H](C)[C@H](OC(C)=O)[C@@H](OC(C)=O)[C@H]3OC(C)=O)[C@@H]2OC(C)=O)cc1OC(C)=O [ISOVERBASCOSIDE NOAACETATE] | 3.4 µg/mL (≈ 3.39 µM) | 11.2 µg/mL (≈ 11.2 µM) | 3.3 |  |  |  |  | 
CC(=O)OC[C@H]1O[C@@H](OCCc2ccc(O)c(O)c2)[C@H](O[C@@H]2OC[C@](O)(CO)[C@@H]2O)[C@@H](O[C@@H]2O[C@@H](C)[C@H](O)[C@@H](O)[C@H]2O)[C@@H]1OC(=O)/C=C/c1ccc(O)c(O)c1 [LUTEOSIDE A] | 0.87 µg/mL (≈ 1.09 µM) | 77 µg/mL (≈ 96.4 µM) | 89 |  | 16 | 11 µg/mL (≈ 13.8 µM) | 180 µg/mL (≈ 225 µM) | 
C[C@@H]1O[C@@H](O[C@H]2[C@H](O)[C@@H](COC(=O)/C=C/c3ccc(O)c(O)c3)O[C@@H](OCCc3ccc(O)c(O)c3)[C@@H]2O[C@@H]2OC[C@](O)(CO)[C@@H]2O)[C@H](O)[C@H](O)[C@H]1O [LUTEOSIDE B] | 3.4 µg/mL (≈ 4.49 µM) | > 67 µg/mL | >19 | 90 µg/mL (≈ 119 µM) | 780 | 0.23 µg/mL (≈ 0.304 µM) | 180 µg/mL (≈ 238 µM) | IC50 [10]: 93 µg/mL (≈ 123 µM)
COc1cc(/C=C/C(=O)OC[C@H]2O[C@@H](OCCc3ccc(O)c(O)c3)[C@H](O[C@@H]3OC[C@](O)(CO)[C@@H]3O)[C@@H](O[C@@H]3O[C@@H](C)[C@H](O)[C@@H](O)[C@H]3O)[C@@H]2O)ccc1O [LUTEOSIDE C] | 15.5 µg/mL (≈ 20.1 µM) | 189 µg/mL (≈ 245 µM) | 12 |  | >28 | 12 µg/mL (≈ 15.6 µM) | > 330 µg/mL | 
NC(=O)c1ncn([C@@H]2O[C@H](CO)[C@@H](O)[C@H]2O)n1 [RIBAVIRIN] | 1.8 µg/mL (≈ 7.37 µM) | 35 µg/mL (≈ 143 µM) | 19 |  | 10.8 | 2.3 µg/mL (≈ 9.42 µM) | 25 µg/mL (≈ 102 µM) | Ratio IC50/EC50 [15]: 11; EC50 [8]: 2.2 µg/mL (≈ 9.01 µM); IC50 [16]: 25 µg/mL (≈ 102 µM)
CC(=O)OC[C@H]1O[C@@H](OCCc2ccc(OC(C)=O)c(OC(C)=O)c2)[C@H](OC(C)=O)[C@@H](O[C@@H]2O[C@@H](C)[C@H](OC(C)=O)[C@@H](OC(C)=O)[C@H]2OC(C)=O)[C@@H]1OC(=O)/C=C/c1ccc(OC(C)=O)c(OC(C)=O)c1 [VERBASCOSIDE NONAACETATE] |  | 33.7 µg/mL (≈ 33.6 µM) |  |  |  |  |  | 
